Shown are actives, neighbours in structure and some others; about 2.4% of the full set was active somewhere.
Scp1 inh: Scp-1 phosphatase inhibitors, primary screen, biochemical, colorimetric, uHTS. 0.88% of 340,000 active. Recombinant Scp1, phosphopeptide, malachite green phosphate absorbance. inhibition, % at 20 µM. Carboxy-terminal domain RNA polymerase II polypeptide A small phosphatase 1 (Homo …. AID 493091, 2011;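 active means inhibition above about 50% at 20 µM, limit read from the data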;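 further: plate controls were DMSO wells with enzyme for no effect and wells lacking enzyme for full effect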
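System: SCP-1 catalytic domain; Reagent: Phospho 17-mer peptide substrate; Doses: one concentration, 20 µM, with 1.0% DMSO; Incubation: 45 min room-temperature reaction, 5 min colour, 30 min stabiliser; Signal: Phosphate-binding colour reagent, absorbance read at 630 nm.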
DNMT1 inh: human DNMT1 methyltransferase inhibitors, primary screen, biochemical, molecular beacon, fluorescence, HinP1I cleavage, uHTS; DNA (cytosine-5)-methyltransferase 1 (Homo sapiens), P26358; AID 588458, 2011; inhibition (reported as % activation of signal), % at 10 µM; 0.83% of 360,000 active; in the data active means inhibition above about 50%
STEP block: STEP phosphatase inhibitors, primary screen, biochemical, fluorescence intensity, uHTS; Tyrosine-protein phosphatase non-receptor type 5 (Homo sapiens), P54829; recombinant STEP, OMFP fluorogenic substrate; 0.25% of 360,000 active; inhibition, % at 20 µM;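 active means inhibition at 20 µM, scaled per plate between control wells, above about 37%, limit read from the data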;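 further: 0% = DMSO with enzyme and substrate and 100% = substrate only without enzyme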
Target sequence (P54829 whole entry, looked up): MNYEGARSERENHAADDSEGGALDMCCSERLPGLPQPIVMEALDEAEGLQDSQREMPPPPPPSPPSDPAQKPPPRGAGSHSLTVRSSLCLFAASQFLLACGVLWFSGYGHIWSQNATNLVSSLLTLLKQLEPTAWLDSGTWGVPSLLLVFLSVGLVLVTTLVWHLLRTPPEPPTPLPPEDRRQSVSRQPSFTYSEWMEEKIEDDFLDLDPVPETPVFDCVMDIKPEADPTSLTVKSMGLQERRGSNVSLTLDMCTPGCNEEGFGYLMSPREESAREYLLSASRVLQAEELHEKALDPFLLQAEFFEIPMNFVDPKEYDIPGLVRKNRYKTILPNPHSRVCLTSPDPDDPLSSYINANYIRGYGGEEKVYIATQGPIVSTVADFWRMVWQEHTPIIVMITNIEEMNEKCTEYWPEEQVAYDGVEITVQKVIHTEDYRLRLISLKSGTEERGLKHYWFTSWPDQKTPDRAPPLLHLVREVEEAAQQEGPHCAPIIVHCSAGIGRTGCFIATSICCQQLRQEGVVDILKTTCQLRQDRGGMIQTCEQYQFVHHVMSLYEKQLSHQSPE
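System: STEP (striatal-enriched tyrosine phosphatase) enzyme, cell-free; medium: Bis-Tris pH 6.0 buffer with DTT, detergent; dosing: 20 µM, 1% DMSO; times: reaction 20 min, ambient temperature; detection: fluorescence, 480/540 nm; read-out basis: normalized % inhibition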
LMPTP block: LMPTP phosphatase inhibitors, primary screen, biochemical, fluorescence intensity, uHTS | Low molecular weight phosphotyrosine protein phosphatase (Homo sapiens), P24666 | recombinant LMPTP-A, OMFP fluorogenic substrate | inhibition, % at 20 µM | 0.22% of 360,000 active;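 active means compounds that cut the enzyme signal by at least half of the control window in the single-dose screen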;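 further: plate controls were DMSO wells with enzyme plus substrate for no effect and substrate without enzyme for full effect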
Target sequence (P24666 whole entry, looked up): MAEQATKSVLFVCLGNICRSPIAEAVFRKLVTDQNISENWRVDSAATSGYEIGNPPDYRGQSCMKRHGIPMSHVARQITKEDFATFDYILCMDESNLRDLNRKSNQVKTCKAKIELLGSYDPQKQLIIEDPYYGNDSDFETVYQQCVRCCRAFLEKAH
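Assay system: LMPTP-A phosphatase enzyme | Input: 0.625 nM enzyme | Also added: Fluorogenic phosphatase substrate OMFP at 400 µM final | Compound dosing: One test concentration per compound, 20 µM, with 3% DMSO overall | Schedule: 50 min enzyme reaction at room temperature, protected from light | Signal: Fluorescence intensity | Benchmarks: no-enzyme and uninhibited controls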
SUMO1 PPI mod: modulators of SUMO1 protein-protein interactions, primary screen, biochemical, uHTS. Small ubiquitin-related modifier 1 (Homo sapiens), P63165. SUMO1 binding to a labelled peptide, TR-FRET, 1 h. inhibition, % at 20 µM. 0.33% of 360,000 active; in the data active means inhibition above about 37%
NadD inh: inhibitors of S. aureus NadD, primary screen, biochemical, colorimetric, uHTS; 0.78% of 360,000 active; Nicotinate-nucleotide adenylyltransferase NadD (Staphylococcus aureus N315); purified NadD enzyme, colorimetric absorbance read-out; inhibition, % at 20 µM; in the data active means inhibition above about 26%
Scp-1 conf: Scp-1 phosphatase inhibitors, retest, confirmation, biochemical, colorimetric, single concentration | shares compounds with Scp1 inh | recombinant SCP-1 catalytic domain, phosphate release, malachite green absorbance | inhibition, % at 20 µM | 61% of 2,500 active;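 further: plate controls were DMSO with enzyme for no effect and buffer wells lacking enzyme for full effect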
Scp-1 MG ctr: colorimetric readout interference by compounds, confirmation, artefact control for Scp-1 inhibitor project, biochemical, single concentration. Colorimetric interference counterscreen, malachite green absorbance 630 nm. shares compounds with Scp1 inh. apparent inhibition (interference), % at 20 µM. 2,500 tested, under 10 active;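 further: compounds added after enzyme reaction finished so only phosphate colour detection is probed; plate controls were DMSO wells with completed Scp-1 reaction for no effect and substrate wells lacking enzyme for full effect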
Scp-1 Tm shift: Scp-1 binding by thermal shift, confirmation, orthogonal assay for Scp-1 inhibitor project, biophysical, differential scanning fluorimetry | shares compounds with Scp1 inh | Recombinant SCP1, Sypro Orange thermal shift Tm | thermal shift relative to vanadate control, % at 40 µM | 25% of 1,500 active | AID 540329, 2011;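 active means substances whose mean melting-temperature shift, as a percentage of the reference inhibitor's shift, reaches about 5.3%, limit read from the data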;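 further: 0% = Tm of DMSO wells and 100% = Tm with sodium orthovanadate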
DNMT1 interf DR: spectral interference with molecular beacon fluorescence, dose response, artefact control for DNMT1 inhibitor project, biochemical, fluorescent molecular beacon; spectral interference counter-screen; 200 tested, under 10 active; shares compounds with DNMT1 inh; IC50, µM; call rule not given here
DNMT1 inh conf: DNMT1 methyltransferase inhibitor retest, confirmation, biochemical, molecular beacon, fluorescence, single concentration. shares compounds with DNMT1 inh. 8% of 2,300 active. DNMT1 molecular beacon HinP1I cleavage. AID 602385, 2012. inhibition, % at 10 µM;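 active means average inhibition of at least 30% in the single-concentration confirmation test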
DNMT1 interf: counter-screen for DNMT1 inhibitors: spectral interference. activation (fluorescence interference), % at 10 µM. AID 602387. 1% of 2,300 active. shares compounds with DNMT1 inh. DNMT1 molecular beacon spectral interference counterscreen, fluorescence 485/520;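 active means activation of at least 30% at 10 µM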;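 further: DNMT1 catalytic domain with a HinP1I cleavage step and a FAM/dabcyl DNA beacon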
Active calls of the source: *.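 How the source made its calls, unless noted: active means inhibition of at least 30% at 20 µM; inactive means the rest.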

Screening O=C(COC(=O)C1CCN(S(=O)(=O)c2cc([N+](=O)[O-])ccc2Cl)CC1)Nc1ncc(Cl)cc1Cl returned Scp1 inh 68.5*, DNMT1 inh 85.8*, STEP block 22.3, LMPTP block 9.8, SUMO1 PPI mod 10.9, NadD inh 7.4, Scp-1 conf 57.9*, Scp-1 MG ctr -9.8, Scp-1 Tm shift 14.4*, DNMT1 inh conf 4.5 and DNMT1 interf -3.2.
For Cc1cccc(N2CCN(S(=O)(=O)c3ccc4c(c3)C(C)(C)C(=O)N4C)CC2)c1C the results were Scp1 inh 85.2*, DNMT1 inh 75.6*, STEP block 6.0, LMPTP block 6.4, SUMO1 PPI mod 0.5, NadD inh 9.5, Scp-1 conf 68.9*, Scp-1 MG ctr -6.8, Scp-1 Tm shift -2.2, DNMT1 inh conf 7.1 and DNMT1 interf 1.0.
CC(C)N(Cc1nc2ccccc2[nH]1)C(C)C was read as Scp1 inh -6.5, DNMT1 inh 4.5, STEP block 0.9, LMPTP block -1.5, SUMO1 PPI mod 5.0 and NadD inh -1.1.
`COc1ccc(S(=O)(=O)N2CCOCC2)cc1NC(=O)c1cccc(-n2cccc2)c1` gave Scp1 inh 57.7*, DNMT1 inh 72.7*, STEP block -0.4, LMPTP block 12.7, SUMO1 PPI mod 23.0, NadD inh 22.7, Scp-1 conf -7.1, Scp-1 MG ctr -18.4, DNMT1 inh conf 0.2 and DNMT1 interf -5.2.
`CCOc1cc(/C=N/Nc2ccccc2Cl)ccc1OCC(=O)O` gave Scp1 inh 54.1*, DNMT1 inh 57.7*, STEP block 14.2, LMPTP block 1.3, SUMO1 PPI mod 23.9, NadD inh 5.2, Scp-1 conf 15.5, Scp-1 MG ctr -12.3, DNMT1 inh conf 3.7 and DNMT1 interf 4.8.
`Cc1ccc(C(=O)NCc2occc2C(=O)O)o1` gave Scp1 inh 53.3*, DNMT1 inh 53.0*, STEP block 5.1, LMPTP block -2.6, SUMO1 PPI mod 2.9, NadD inh -1.7, Scp-1 conf 52.5*, Scp-1 MG ctr -5.7, Scp-1 Tm shift -0.3, DNMT1 inh conf 3.1 and DNMT1 interf 1.2.
CC1(C2CC2)NC(=O)N(CC(=O)Nc2ccc(F)cc2F)C1=O (stereo unspecified) was read as Scp1 inh -0.7, DNMT1 inh 5.0, STEP block -1.1, LMPTP block -1.7, SUMO1 PPI mod -0.2 and NadD inh 2.2.
CSc1ccccc1NC(=O)c1noc2c1CCC2 was read as Scp1 inh 63.0*, DNMT1 inh 81.3*, STEP block 5.4, LMPTP block 8.8, SUMO1 PPI mod 6.5, NadD inh 5.9, Scp-1 conf 66.6*, Scp-1 MG ctr -12.9, Scp-1 Tm shift 3.0, DNMT1 inh conf 5.8 and DNMT1 interf 0.9.
`CCn1c(-c2nonc2NC(=O)c2ccccc2)nc2ccccc21` gave Scp1 inh -6.2, DNMT1 inh 14.4, STEP block -0.3, LMPTP block 6.4, SUMO1 PPI mod -0.2 and NadD inh -9.3.
Screening O=C1c2ccccc2C(=O)c2c(Nc3ccc(CCO)cc3)ccc(O)c21 returned Scp1 inh -12.5, DNMT1 inh -0.9, STEP block 3.2, LMPTP block 4.0, SUMO1 PPI mod -8.0 and NadD inh -5.2.
For CC(=O)OCC1=C(C(=O)O)N2C(=O)C(NC(=O)c3ccc(COc4cccc(Cl)c4Cl)o3)C2SC1 (stereo unspecified) the results were Scp1 inh 52.9*, DNMT1 inh 87.6*, STEP block 2.3, LMPTP block 9.3, SUMO1 PPI mod 15.3, NadD inh 9.6, Scp-1 conf 66.0*, Scp-1 MG ctr -15.3, Scp-1 Tm shift 3.8, DNMT1 interf DR >99, DNMT1 inh conf 41.3* and DNMT1 interf 3.9.
Cc1ccc(N2CC(C(=O)Nc3nnc(SCCC4OCCO4)s3)CC2=O)cc1 (stereo unspecified) was read as Scp1 inh -8.3, DNMT1 inh -1.2, STEP block -3.1, LMPTP block -0.6, SUMO1 PPI mod 7.4, NadD inh 4.8, Scp-1 conf -22.1 and Scp-1 MG ctr -18.6.
For CCOc1ccc(NS(=O)(=O)c2ccc(C(=O)NCC3(N(C)C)CCCCC3)cc2)cc1 the results were Scp1 inh 4.4, DNMT1 inh -1.0, STEP block 0.9, LMPTP block 0.7, SUMO1 PPI mod 1.5 and NadD inh -7.9.
COc1cc(O)c2c(c1)OC(c1ccc(O)cc1)CC2=O (stereo unspecified) was read as Scp1 inh -4.0, DNMT1 inh -9.5, STEP block -1.0, LMPTP block 0.0, SUMO1 PPI mod 6.1 and NadD inh -1.3.
Screening O=C(c1cc([N+](=O)[O-])ccc1N1CCOCC1)N1CCN(S(=O)(=O)c2ccc(F)cc2)CC1 returned Scp1 inh -3.5, DNMT1 inh 0.5, STEP block -0.1, LMPTP block -0.5, SUMO1 PPI mod -17.0 and NadD inh 0.3.

High-throughput results (PubChem BioAssay)
